According to publication PMC9907361 (Gastric cancer : official journal of the International …, 2021):
Entries after “also recorded” stand apart in the source; their conditions may differ.

Key:
cells = conditions: cited from earlier work
[1] = system: AGS cells overexpressing WNT1; assay: Lactose/mannose treatment of WNT1-overexpressing AGS cells; format: cell-based, human; conditions: 50 mM, 4 h preincubation
Method in brief: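 AGS cells were transfected with HA-WNT1. Lactose or mannose (50 mM) was added 4 h before cell extraction, and the indicated proteins were then detected in the extracts.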

AGS cells = format: cell-based, human
[2] = target: human STAT3 (residues 127–688) (Homo sapiens, UniProt P40763); assay: ITC binding of galectin-3 peptides to STAT3; conditions: abstract statement
human STAT3 (residues 127–688), sequence (P40763 127-688): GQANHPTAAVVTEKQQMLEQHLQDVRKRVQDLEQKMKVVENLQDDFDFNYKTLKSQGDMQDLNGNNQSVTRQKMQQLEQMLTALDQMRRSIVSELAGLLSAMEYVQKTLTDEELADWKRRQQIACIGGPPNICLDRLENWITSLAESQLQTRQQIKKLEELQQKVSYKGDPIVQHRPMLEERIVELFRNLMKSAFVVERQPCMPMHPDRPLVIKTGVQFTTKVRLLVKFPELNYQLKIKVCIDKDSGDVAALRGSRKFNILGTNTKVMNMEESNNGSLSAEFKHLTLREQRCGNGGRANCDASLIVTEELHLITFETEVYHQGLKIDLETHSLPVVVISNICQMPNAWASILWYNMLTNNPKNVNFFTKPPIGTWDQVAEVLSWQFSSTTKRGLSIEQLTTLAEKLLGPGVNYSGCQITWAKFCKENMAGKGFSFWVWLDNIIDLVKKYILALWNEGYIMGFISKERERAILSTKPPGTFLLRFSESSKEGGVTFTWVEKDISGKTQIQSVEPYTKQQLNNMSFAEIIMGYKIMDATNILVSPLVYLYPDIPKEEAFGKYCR
Method in brief: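 Human STAT3 residues 127–688 was expressed from pET22b(+) and purified. ITC was run at 25 °C. Wild-type and Y45-phosphorylated galectin-3 peptides (140 μM each) in 20 mM Tris pH 7.5, 300 mM NaCl were injected at 220 s intervals into 7 μM STAT3. Heats of dilution from buffer controls were subtracted, and data were fitted to a single set of binding sites model.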

OC[C@H]1O[C@@H](O[C@H]2[C@H](O)[C@@H](O)C(O)O[C@@H]2CO)[C@H](O)[C@@H](O)[C@H]1O (mixture of isomers) [lactose]
cellular uptake of lactose (cells; stated without reference): too polar to be taken up by the cells
inhibition of STAT3 phosphorylation [1]: did not inhibit
inhibition of β-catenin stability [1]: did not inhibit

OC[C@H]1O[C@H](Sc2ccc(Cl)c(Cl)c2)[C@H](O)[C@@H](n2cc(-c3cc(F)c(F)c(F)c3)nn2)[C@H]1O [GB1107]
uptake across cell membranes (cells): improved uptake across cell membranes; also recorded: can penetrate into cells

OC[C@H]1OC(O)[C@@H](O)[C@@H](O)[C@@H]1O (stereo partly drawn) [mannose]
inhibition of STAT3 phosphorylation [1]: did not inhibit
inhibition of β-catenin stability [1]: did not inhibit

IL-6: IL-6 cytokine
STAT3 phosphorylation on IL-6 treatment (AGS cells; AGS cells, IL-6 alone): induced STAT3 phosphorylation

YPGQ [peptide of galectin-3 (Y45-Q48)]
direct binding to the STAT3 SH2 domain [2]: directly bound to the STAT3 SH2 domain
enhancement of STAT3 phosphorylation (AGS cells; abstract statement): enhanced its phosphorylation
